Laboratory results: ChEMBL document CHEMBL4513216, “Probing the Open Global Health Chemical Diversity Library for Multistage-Active Starting Points for Next-Generation Antimalarials” (ACS Infect Dis, 2020)

assay: Toxicity liver stage against HepG2, at 10uM; type: cell-based; set-up: test concentration 10 uM, cell line HepG2-A16-CD81EGFP; conditions: human, HepG2-A16-CD81EGFP cells; read-out: INHIBITION
Method in brief: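 Uninfected HepG2-A16-CD81EGFP cells, 3 × 10^3 per well, 1536-well, plated on prespotted compound at 10 μM final, parasite-free screening media added to match infected plates; puromycin 10 μM positive, DMSO 0.5% negative; run in parallel with 48 h PbLuc assay at 37 °C, 5% CO2; viability by CellTiter-Glo luminescence, normalized to controls.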

SMILES	cytotoxicity at 10 µM
CN(C)C(=O)Cn1cc(C(=O)NCCc2ccc(C(F)(F)F)cc2)nn1	-15.6%
COCC(=O)Nc1ccc([C@@H](O)[C@H]2COCC(=O)N2CC(C)C)cc1	17.6%
COCC(=O)N1CCN(C(=O)c2cccs2)[C@@H](C(=O)OC)C1	-8.64%
O=C(C1CC1)N1CC[C@H](c2nnc(-c3ccccc3F)o2)C1	0.705%
CCOC(=O)C1CCN(C(=O)c2cnn(-c3ccc(C)cc3)c2N)CC1	1.84%
CC(C)NC(=O)Cn1ccc2c(Cl)cccc21	7.46%
CCCc1cc(=O)[nH]c2nnc(SCC(=O)OC)n12	12.2%
CN(C)CC1CSCCCN1C(=O)c1ccsc1 (stereo unspecified)	5.09%
O=C(CC(F)(F)F)N1C[C@H]2CN(CC3CC3)C(=O)[C@H]2C1	0.493%
O=C(NCC1CC1)C1CCC2(CCN(C(=O)c3ccco3)CC2)O1 (stereo unspecified)	5.91%
Cn1cc(-c2cnc3n2CCC32CCN(S(C)(=O)=O)CC2)cn1	-127%
c1coc(CN2CCc3onc(Cn4ccnc4)c3C2)c1	7.52%
COC(=O)CCC(=O)N1CCC2(CN(Cc3ccc(Cl)cc3)C2)C1	5.7%
O=c1[nH]c2nc(NCC3CCCO3)ncc2c(=O)n1-c1cccc(F)c1 (stereo unspecified)	-9.24%
Cc1cccc(NC(=O)c2csc(NCC(C)C)n2)n1	-3.33%
CNC(=O)CS(=O)(=O)C1CCN(S(=O)(=O)c2ccccc2Br)CC1	-18.3%
COc1ccc(NCc2nc(=O)n(CCC(C)C)[nH]2)cc1	-2.9%
CCN1C[C@H]2CCN(C(C)=O)CC[C@H]2S1(=O)=O	0.0452%
O=C(COc1ccccc1)N1CCC[C@]2(C[C@H](OCC3CC3)CO2)C1	8.68%
COCc1cccc(S(=O)(=O)NCc2cnn(C)c2C)c1	-4.02%
Cc1nc(N2CCOCC2)ncc1-c1cc(O)nc(N2CCCC2)n1	7.63%
CC(SCCNS(=O)(=O)c1cnn(C)c1)c1cccs1 (stereo unspecified)	12.9%
CCc1nc2n(n1)CC(Nc1nc(C)cc(N(C)C)n1)CC2 (stereo unspecified)	5.02%

SMILES	cytotoxicity at 10 µM
CCn1cc(S(=O)(=O)Nc2ccc3[nH]c(C4CCC4)nc3c2)cn1	1.45%
Brc1ccc(CN2CCC(NCc3ncc[nH]3)CC2)cc1	14.8%
Cc1noc(C)c1CN(C)C(=O)C1CCCN1S(N)(=O)=O (stereo unspecified)	7.89%
NC(=O)C1CCN(S(=O)(=O)c2cnn(-c3ccccc3)c2)CC1	8.51%
CNC(=O)CN(C)CC1(c2ccc(Br)cc2)CC1	3.89%
NC(=O)[C@@H]1Cc2ccccc2CN1CCC(=O)N1CCOCC1	-5.82%
Cc1noc(C)c1CC(=O)NCCc1cccs1	-0.651%
CCN(CC)C(=O)Nc1ccc(N2CCSCC2)cc1C	-8.44%
CCNC(=O)CNS(=O)(=O)Cc1cc(-c2ccccc2)no1	-6.71%
CC1CN(S(=O)(=O)c2ccc(F)cc2F)c2cccnc2O1 (stereo unspecified)	2.02%
CCc1ccc(C(C)NC(=O)CN(C)Cc2ccc(C)o2)cc1 (stereo unspecified)	18.4%
Cc1cc(CN(C)C(=O)NCc2ccnc(SC(C)(C)C)c2)no1	10.4%
CCc1nc(C2CCCN(C(=O)c3c[nH]c(C(C)C)n3)C2)no1 (stereo unspecified)	-5.43%
COC(=O)N1CCC(Nc2cccc(F)c2C#N)CC1	18.1%
COc1cc(CNC(=O)C(C)SC)cc(Br)c1OC (stereo unspecified)	0.247%
N#Cc1ccnc(N2CCN(CC(O)c3cc(F)ccc3F)CC2)c1 (stereo unspecified)	1.31%
Cc1cccc(CNC(=O)Nc2cc(C(F)(F)F)c[nH]c2=O)n1	0.488%
O=C(C1CCCN1c1ncnc2ccsc12)N1CCSCC1 (stereo unspecified)	3%
O=C1OCCN1CCS(=O)(=O)c1cccc(Br)c1	6.29%
CCc1noc(CC)c1CNC(=O)Nc1cccc([S+](C)[O-])c1 (stereo unspecified)	13.4%
CC1CN(C(=O)c2cc[nH]c(=O)c2)c2ccccc21 (stereo unspecified)	1.5%
CCC1(c2ccc(NS(=O)(=O)c3ccc(Cl)s3)cc2)CCC(=O)NC1=O (stereo unspecified)	13.5%
CCn1cc(S(=O)(=O)N2CCC(C)Sc3ccccc32)cn1 (stereo unspecified)	3.34%

SMILES	cytotoxicity at 10 µM
Cc1cc(C(=O)N2CCCN(c3nccs3)CC2)c(C)n1C(C)C	9.48%
COCc1noc(-c2cc(Cl)c3c(c2)OCO3)n1	-4.05%
Cc1cc(C(C)(O)CNC(=O)CCOCC(C)C)c(C)o1 (stereo unspecified)	3.94%
Cc1cc(NC(=O)Cc2ccccc2O)c[nH]c1=O	-2.38%
OCC1CN(Cc2nc(C(F)(F)F)cs2)c2ccccc2O1 (stereo unspecified)	3.97%
Cc1nnc(-c2cccc(C#N)c2)n1C1CCN(C2CC2)C1=O (stereo unspecified)	-11.8%
CCOCC(=O)NCCc1ccc(I)s1	-4.76%
CC(CO)(NC(=O)Nc1nnc(C(F)F)s1)C1CC1 (stereo unspecified)	9.23%
CC(=O)N(Cc1ncc(C)o1)C1CCN(CCNC2CCCCC2)C1 (stereo unspecified)	15.4%
CN(Cc1cccc(F)c1)S(=O)(=O)N1CCOCC1	-1.97%
O=C(NCc1ccc(F)cc1)N1CCC(C2OCCO2)CC1	-2.39%
Cc1cccc(CN2CCn3c(COc4ncccn4)nnc3C2)n1	-1.35%
CCC(O)CNC(=O)c1cc(COc2ccc(OC)cc2Cl)[nH]n1 (stereo unspecified)	-8.09%
COCc1noc(-c2ccc(N(C)Cc3ccc(C)o3)nc2)n1	-3.7%
CS(=O)(=O)Nc1ccc2c(c1)NC(=O)CC2c1cnn2cccnc12 (stereo unspecified)	-1.77%
CCN1CCC(CC(=O)NCCc2nc(C)cc(C)n2)CC1	-8.06%
CN1CCN(Cc2c(Cl)ccc(O)c2Cl)CC1C(=O)O (stereo unspecified)	9.46%
OC1COCCN(Cc2cc(-c3ccccc3OC(F)(F)F)no2)C1 (stereo unspecified)	-12.7%
CCc1cnc(NCCCOC2CCCC2)nc1	-0.0184%
COCCN1CCN(Cc2nc3c(s2)CCCC3)[C@H]2CS(=O)(=O)C[C@H]21	6.81%
Cc1nc(N(C)CCCc2nccn2C)c2nc(C)oc2n1	5.82%
CNc1ccc(C)cc1C(=O)N[C@H]1C[C@H]2CN(C)CCN2C1	-4.57%
COc1ccc(C(C(=O)O)N2CCN(C3CCCC3)CC2)cc1OC (stereo unspecified)	-17.1%

SMILES	cytotoxicity at 10 µM
CCn1c(N)nc2cc(C(=O)NCc3cccc(C)c3C)cnc21	19.7%
Cc1ncc(CC(=O)N2CCCC(COc3ccc(F)cc3)C2)c(=O)[nH]1 (stereo unspecified)	-142%
O=C(C1CNCCN1C(=O)CCOc1ccccc1)N1CCCC1 (stereo unspecified)	-7.42%
Cc1ccc(OCC(O)CNC(=O)C2(c3ccc(F)cc3)CC2)cc1 (stereo unspecified)	0.675%
CN(Cc1ccc2c(c1)OCO2)C(=O)c1ccc(C2CCCNC2)cc1 (stereo unspecified)	-11.8%
COc1ccc(CN2CCCC2)cc1Oc1ccc2c(c1)CC(CN)O2 (stereo unspecified)	-10.5%
O=c1cc(N2CCCCC2)cnn1Cc1noc(C2CCCO2)n1 (stereo unspecified)	-47.1%
COc1cccc2c1OCC(C(=O)N1CCC(N3CCSCC3)CC1)C2 (stereo unspecified)	2.24%
CC(C)N1CCCC2(CCN(Cc3nncn3C(C)C)C2)C1=O (stereo unspecified)	-108%
O=C(NCc1ccc2c(c1)CCCO2)c1ccccc1C1CCNC1 (stereo unspecified)	6.58%
Cc1cc(CN2CCC(CNC(=O)c3cnc(C)nc3C)C2)[nH]n1 (stereo unspecified)	-140%
COCCN(C)C[C@@H]1CN(c2nnc(C(C)C)s2)C[C@@H]1CO	-2.35%
COc1cnc(N2CCC(Oc3ccccc3OC)(C(=O)O)CC2)nc1	-13.5%
CN1C(=O)C(c2ccccc2)CC12CCN(CCOCCO)CC2 (stereo unspecified)	39.8%
Cc1nc(C2CCCN(C(=O)c3ccnc(N(C)C)c3)C2)no1 (stereo unspecified)	-4.77%
Cc1ccc(NC2CCN(C(=O)CCc3ccccc3)CC2)nn1	-10.5%
Cc1ncc(CN2CCC(N(C)Cc3noc(C4CC4)n3)C2)s1 (stereo unspecified)	-3.16%
Cc1noc(C)c1C(=O)NCc1cccnc1N(C)C	-9.42%
CN(Cc1nccn1C)C1CCCN(Cc2noc(C3CC3)n2)C1 (stereo unspecified)	-3.54%
Cc1cc(CN(C)C(=O)NC2CCN(Cc3ccccn3)CC2)no1	-17.4%
O=C1CCc2cc(-c3csc(CCN4CCOC4=O)n3)ccc2N1	-12.2%
CCC(O)CN1CCN(C(=O)c2ccc(N(C)C)nn2)CC1 (stereo unspecified)	-6.83%
O=C(CCCn1cncn1)N1CCCC1c1noc(C2CC2)n1 (stereo unspecified)	-31.5%

SMILES	cytotoxicity at 10 µM
O=C(NCc1ccnc(-n2cccn2)c1)C1CC(=O)N(CC2CC2)C1 (stereo unspecified)	5.48%
Cc1nn(C)c(N2CCOCC2)c1CNCc1ccccc1CO	-13.2%
O=C(CS(=O)(=O)c1ccccc1Cl)NC1CCCCNC1=O (stereo unspecified)	-13.2%
CN(CC(=O)N1CCCC1c1cnn(C)c1)c1ccc(Cl)cn1 (stereo unspecified)	-6.14%
Cc1ccc(NC2CCN(C(=O)c3cccc(F)c3F)CC2)nn1	-4.4%
CCOC1CCCN(C(=O)NCCc2ccn(-c3ccccc3)n2)C1 (stereo unspecified)	3.13%
O=C(Nc1cc(F)ccc1OCC1CCCO1)c1ccccn1 (stereo unspecified)	2.57%
CCc1ncc(CN(C)C2CCN(C(C)C)CC2)cn1	-3.91%
O=C(N1CCCO1)[C@@]12CCO[C@@H]1CCN(Cc1ccccn1)C2	3.98%
O=C(N1CCCC1)N1CCO[C@H]2[C@@H](OCc3cccnc3)CC[C@@H]21	-1.6%
CN(C)C(=O)COC[C@H]1CC[C@@H]2[C@@H](CCN2Cc2ccccn2)O1	-18.7%
CSc1ccc(CNC(c2ccccc2F)c2nccn2C)cc1 (stereo unspecified)	1.75%
CC(=O)N1CCC2(CCCN2Cc2cnn(C)c2)CC1	-2.27%
COCCN1CCC2(C1)CN(c1ncccn1)C2	10.7%
CC(C)OCCCN(Cc1ccncc1)Cc1cc(F)cc(F)c1	-25.6%
CN(C)C(=O)N1CCC2(CC1)CCN(c1ncccn1)C2	-1.05%
Cc1cccc(CN2CCc3ncnc(N4CCCC4)c3CC2)n1	-145%
C=c1ccoc1=C1NN=C(CNCCn2cc(C)cn2)O1	1.12%
CC1CCCCN1S(=O)(=O)NCCNC(=O)c1ncccc1O (stereo unspecified)	2.34%
